Activity calls are given as the source filed them. The rule behind the calls is not given here.
What was measured:
COLO357 [1] = experiment: Cytotoxicity against human COLO-357 cells assessed as inhibition of cell growth incubated for 72 hrs by MTT assay; format: functional, cell-based; conditions: COLO357, 72 h
Method in brief: (§1)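 Cells in DMEM with 10% FCS, seeded 24 h before assay at 3 × 10^5 cells per mL and incubated overnight. DMSO stocks (20 mM) diluted to 20 μM–0.1 nM and added to cells for 72 h, with untreated controls. MTT added for the last 6 h, formazan dissolved in DMSO, OD read at 540 nm.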

BXPC-3 = experiment: Cytotoxicity against human BxPC-3 cells assessed as inhibition of cell growth incubated for 72 hrs by MTT assay; format: functional, cell-based; conditions: BXPC-3, 72 h; method in brief: as §1
HaCaT = experiment: Cytotoxicity against human HaCaT cells assessed as inhibition of cell growth incubated for 72 hrs by MTT assay; format: functional, cell-based; method in brief: as §1
HEK293 = experiment: Cytotoxicity against human HEK293 cells assessed as inhibition of cell growth incubated for 72 hrs by MTT assay; format: functional, cell-based; conditions: HEK293, 72 h; method in brief: as §1
COLO357 [2] = experiment: Induction of cell cycle arrest in human COLO357 cells assessed as G2/M phase at 5 uM incubated for 72 hrs by propidium iodide staining based flow cytometry analysis (reference value: 7.2 %); format: functional
COLO357 [3] = experiment: Induction of cell cycle arrest in human COLO357 cells assessed as G1 phase at 5 uM incubated for 72 hrs by propidium iodide staining based flow cytometry analysis (reference value: 91.1 %); format: functional
COLO357 [4] = experiment: Induction of apoptosis in human COLO357 cells at 5 uM incubated for 72 hrs by propidium iodide staining based flow cytometry analysis (reference value: 0.3 %); format: functional
[5] = Induction of cell cycle arrest in […] L929 cells assessed as G2/M phase at 5 uM incubated for 72 hrs by propidium iodide staining based flow cytometry analysis (reference value: 8 %); format: functional
[6] = Induction of cell cycle arrest in […] L929 cells assessed as G1 phase at 5 uM incubated for 72 hrs by propidium iodide staining based flow cytometry analysis (reference value: 91 %); format: functional
[7] = Induction of apoptosis in […] L929 cells at 5 uM incubated for 72 hrs by propidium iodide staining based flow cytometry analysis (reference value: 1.2 %); format: functional
COLO357 [8] = experiment: Induction of mitotic arrest in human COLO357 cells assessed as disruption of mitotic spindle arrangement at 5 uM incubated for 72 hrs by immunofluorescence based confocal microscopic analysis; format: functional, cell-based
Method in brief: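 COLO-357 cells (10^5 per coverslip) grown overnight, then exposed to 5 μM in complete medium for 72 h. Fixed in 1% paraformaldehyde and permeabilized with 0.1% Triton X100 in PBS. Stained with anti-β-tubulin antibody and AlexaFluor555 anti-mouse IgG, nuclei with Hoechst 33342, then imaged by confocal microscopy.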

[9] = Toxicity in iv dosed C57BL/6 mouse assessed as lethal dose measured after 40 to 48 hrs; format: organism-based; conditions: in vivo, time 40-48 hrs; for LD50: C57BL/6, mouse; for LD100: mouse
Method in brief: (§2)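 Acute toxicity in C57BL/6 mice, 6–8 weeks old, 10 per group. Each mouse got one intravenous dose of 4, 7, 10 or 13 mg kg–1. The dose range was set in preliminary experiments. Signs of toxicity (ruffled fur, poor mobility, lower body temperature) and lethality were recorded at 24 h and 48 h after injection. Survivors at 48 h were followed for 1 week. LD50 and LD100 were derived.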

[10] = Toxicity in iv dosed C57BL/6 mouse assessed as lethal dose measured after 24 hrs; format: organism-based; conditions: in vivo; method in brief: as §2
[11] = Inhibition of lamb brain tubulin polymerization assessed as reduction in microtubule formation incubated for 40 mins by spectrophotometric analysis; format: tissue-based, Ovis aries

SMILES | IC50 (COLO357 [1]) [nM] | IC50 (BXPC-3) [nM] | IC50 (HaCaT) [nM] | IC50 (HEK293) [nM] | other results
C=CC(=O)NCC(=O)N[C@H]1CCc2cc(OC)c(OC)c(OC)c2-c2ccc(C(=O)OC)cc21 | 400 | 80 | 80 | 400 | 
C/C=C/C=C/C(=O)OCC(=O)N[C@H]1CCc2cc(OC)c(OC)c(OC)c2-c2cc3cc(COC(C)=O)oc3cc21 | 16 | 16 | 0.6 | 3 | 
COc1cc2c(c(OC)c1OC)-c1ccc(OC)c(=O)cc1[C@@H](NC(C)=O)CC2 [COLCHICINE] | 16 | 16 | 3 | 16 | Activity (COLO357 [2]): 61%; Activity (COLO357 [3]): 33%; Activity (COLO357 [4]): 10%; Activity [5]: 74%; Activity [6]: 30%; Activity [7]: 3%; Activity (COLO357 [8]): Active; LD50 [9]: 8.5 mg/kg; LD100 [9]: 10.9 mg/kg
C/C=C/C(=O)OCC(=O)N[C@H]1CCc2cc(OC)c(OC)c(OC)c2-c2ccc(C(=O)OC)cc21 | 16 | 16 | 3 | 3 | Activity (COLO357 [2]): 60%; Activity (COLO357 [3]): 32%; Activity (COLO357 [4]): 9.3%; Activity (COLO357 [8]): Active; LD50 [9]: 6.5 mg/kg; LD100 [9]: 9.8 mg/kg
COC(=O)c1ccc2c(c1)[C@@H](NC(=O)COC(=O)CC(C)SC[C@@H](NC(C)=O)C(=O)OC)CCc1cc(OC)c(OC)c(OC)c1-2 (mixture of isomers) | 80 | 16 | 16 | 16 | 
COC(=O)c1ccc2c(c1)[C@@H](NC(=O)CNC(=O)C=C(C)C)CCc1cc(OC)c(OC)c(OC)c1-2 | 80 | 16 | 16 | 16 | 
C/C=C/C(=O)NCC(=O)N[C@H]1CCc2cc(OC)c(OC)c(OC)c2-c2ccc(C(=O)OC)cc21 | 80 | 80 | 80 | 80 | 
COC(=O)c1ccc2c(c1)[C@@H](NC(=O)CNC(=O)/C=C/C(F)(F)F)CCc1cc(OC)c(OC)c(OC)c1-2 | 80 | 16 | 16 | 80 | 
C/C=C/C=C/C(=O)NCC(=O)N[C@H]1CCc2cc(OC)c(OC)c(OC)c2-c2cc3cc(CO)oc3cc21 | 400 | 400 | 400 | 400 | 
C/C=C/C=C/C(=O)OCC(=O)N[C@H]1CCc2cc(OC)c(OC)c(OC)c2-c2ccc(C(=O)OC)cc21 | 3 | 3 | 0.6 | 3 | Activity [5]: 61%; Activity [6]: 40%; Activity [7]: 5.6%; Activity (COLO357 [8]): Active; LD50 at 24 h ([10]; C57BL/6, mouse): 6.1 mg/kg; LD100 ([10]; mouse, 24 h): 8.4 mg/kg; IC50 [11]: 6780 nM
COC(=O)c1ccc2c(c1)[C@@H](NC(=O)COC(=O)C=C(C)C)CCc1cc(OC)c(OC)c(OC)c1-2 | 16 | 3 | 3 | 16 | 
C=CC(=O)OCC(=O)N[C@H]1CCc2cc(OC)c(OC)c(OC)c2-c2ccc(C(=O)OC)cc21 | 16 | 16 | 16 | 16 | 
COC(=O)c1ccc2c(c1)[C@@H](NC(=O)COC(=O)/C=C/C(F)(F)F)CCc1cc(OC)c(OC)c(OC)c1-2 | 16 | 16 | 16 | 16 | 
C/C=C/C=C/C(=O)NCC(=O)N[C@H]1CCc2cc(OC)c(OC)c(OC)c2-c2ccc(C(=O)OC)cc21 | 16 | 3 | 3 | 16 | 

From ChEMBL document CHEMBL4699416, “Allocolchicinoids bearing a Michael acceptor fragment for possible irreversible binding of tubulin” (RSC Med Chem, 2020)
